Data published in ChEMBL document CHEMBL3351667, “A chemical tuned strategy to develop novel irreversible EGFR-TK inhibitors with improved safety and pharmacokinetic profiles” (J Med Chem, 2014).

How the values were obtained:
[1] = (§1) AUC (0 to infinity) in BALB/c mouse at 5 mg/kg, po after 24 hrs by LC/MS/MS method; assay type: ADME, organism-based, Plasma; parameters: time infinity, dose 5 mg/kg, route oral; details: BALB/c, plasma
[2] = Intrinsic clearance in rat liver microsomes assessed per mg protein at 1 uM in presence of NADPH after 0.5 to 30 mins by LC/MS/MS method; assay type: ADME; details: read-out: CLH
A-431 = assay: cells; assay type: functional, cell-based; details: Homo sapiens, A-431, 48 h
[3] = Ratio of drug level in lung to plasma in BALB/c mouse at 30 mg/kg, po after 6 hrs by LC/MS/MS method; assay type: ADME, organism-based; parameters: dose 30 mg/kg, route oral
Procedure, shortened: (§2)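 BALB/c mice received a single oral dose of 30 mg/kg. Drug concentrations in lung, brain and plasma were measured at multiple time points over 6 h. Mean tissue levels are expressed as a lung/plasma/brain ratio, with plasma set to 1.0.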

[4] = Ratio of drug level in brain to plasma in BALB/c mouse at 30 mg/kg, po after 6 hrs by LC/MS/MS method; assay type: ADME, organism-based; parameters: dose 30 mg/kg, route oral; details: read-out: BPR; procedure, shortened: as §2
[5] = Intrinsic clearance in human liver microsomes assessed per mg protein at 1 uM in presence of NADPH after 0.5 to 30 mins by LC/MS/MS method; assay type: ADME; details: read-out: CLH
hERG (KCNH2) [6] = target: T1, hERG (KCNH2) (Homo sapiens, UniProt Q12809); assay: Inhibition of human ERG assessed as reduction in channel currents at 1 uM
hERG (KCNH2) [7] = target: T1, hERG (KCNH2); assay: Inhibition of human ERG assessed as reduction in channel currents at 10 uM
Cytochrome P450 3A4 = Cytochrome P450 3A4 (Homo sapiens, UniProt P08684); assay: Inhibition of CYP3A4 in human hepatic microsomes after 20 mins by LC/MS/MS method; assay type: ADME, Liver
[8] = Intrinsic clearance in mouse liver microsomes assessed per mg protein at 1 uM in presence of NADPH after 0.5 to 30 mins by LC/MS/MS method; assay type: ADME; details: read-out: CLH
Cytochrome P450 2C9 = Cytochrome P450 2C9 (Homo sapiens, UniProt P11712); assay: Inhibition of CYP2C9 in human hepatic microsomes after 20 mins by LC/MS/MS method; assay type: ADME, Liver
[9] = Oral bioavailability in BALB/c mouse at 5 mg/kg after 24 hrs by LC/MS/MS method; assay type: ADME, organism-based; details: in vivo
NCI-H1975 [10] = assay: Antitumor activity against human NCI-H1975 cells xenografted in nude mouse assessed as reduction in tumor growth at 30 mg/kg/day, ig relative to untreated control; assay type: functional; details: route intragastric
[11] = Intrinsic clearance in monkey liver microsomes assessed per mg protein at 1 uM in presence of NADPH after 0.5 to 30 mins by LC/MS/MS method; assay type: ADME, Macaca mulatta; details: rhesus monkey, read-out: CLH
[12] = (§3) Apparent clearance in BALB/c mouse at 5 mg/kg, po after 24 hrs by LC/MS/MS method; assay type: ADME, organism-based; parameters: dose 5 mg/kg, route oral; details: BALB/c, in vivo, read-out: CL(app)
Cytochrome P450 2D6 = Cytochrome P450 2D6 (Homo sapiens, UniProt P10635); assay: Inhibition of CYP2D6 in human hepatic microsomes after 20 mins by LC/MS/MS method; assay type: ADME, Liver
Cytochrome P450 2C19 = Cytochrome P450 2C19 (Homo sapiens, UniProt P33261); assay: Inhibition of CYP2C19 in human hepatic microsomes after 20 mins by LC/MS/MS method; assay type: ADME, Liver
Cytochrome P450 1A2 = target: T2, Cytochrome P450 1A2 (Homo sapiens, UniProt P05177); assay: Inhibition of CYP1A2 in human hepatic microsomes after 20 mins by LC/MS/MS method; assay type: ADME, Liver
T2 sequence (P05177 whole entry): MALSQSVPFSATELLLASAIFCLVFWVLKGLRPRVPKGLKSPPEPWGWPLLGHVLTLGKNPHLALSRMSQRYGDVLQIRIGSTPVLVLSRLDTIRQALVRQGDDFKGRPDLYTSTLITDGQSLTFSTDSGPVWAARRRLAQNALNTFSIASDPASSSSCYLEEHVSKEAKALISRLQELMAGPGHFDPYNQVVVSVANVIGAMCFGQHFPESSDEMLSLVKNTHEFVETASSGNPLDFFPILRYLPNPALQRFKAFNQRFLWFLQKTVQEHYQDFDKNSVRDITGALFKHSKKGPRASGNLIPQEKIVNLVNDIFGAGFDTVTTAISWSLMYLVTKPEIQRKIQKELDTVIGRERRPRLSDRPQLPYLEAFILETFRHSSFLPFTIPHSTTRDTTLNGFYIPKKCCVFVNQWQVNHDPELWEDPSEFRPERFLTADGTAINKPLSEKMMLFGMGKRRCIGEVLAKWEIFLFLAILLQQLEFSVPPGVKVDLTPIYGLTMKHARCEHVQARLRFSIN

[13] = Intrinsic clearance in dog liver microsomes assessed per mg protein at 1 uM in presence of NADPH after 0.5 to 30 mins by LC/MS/MS method; assay type: ADME, Canis lupus familiaris; details: read-out: CLH
Mus musculus [14] = assay: Apparent volume of distribution in BALB/c mouse at 5 mg/kg, po after 24 hrs by LC/MS/MS method; assay type: ADME, organism-based; parameters: dose 5 mg/kg, route oral; details: in vivo
[15] = Cmax in BALB/c mouse at 5 mg/kg, po after 24 hrs by LC/MS/MS method; assay type: ADME, organism-based; parameters: dose 5 mg/kg, route oral; details: in vivo
[16] = target: Receptor tyrosine-protein kinase erbB-2 (Homo sapiens, UniProt P04626); assay: Inhibition of wild type HER2 (unknown origin) incubated for 5 mins by HTRF assay
NCI-H1975 [17] = assay: cells; assay type: functional, cell-based; details: Homo sapiens, NCI-H1975, 48 h
Mus musculus [18] = assay: Apparent volume of distribution in BALB/c mouse at 10 mg/kg, po after 24 hrs by LC/MS/MS method; assay type: ADME, organism-based; parameters: dose 10 mg/kg, route oral; details: in vivo
NCI-H1975 [19] = assay: Toxicity in human NCI-H1975 cells xenografted nude mouse assessed as induction of mortality at 30 mg/kg/day, ig; assay type: organism-based; parameters: route intragastric; details: in vivo, po
Procedure, shortened: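 H1975 NSCLC xenografts set up by subcutaneous inoculation of 3.0 × 10⁷ cells into nude mice. Dosing began at mean tumour size 50−150 mm³. Randomised mice received compound by ig gavage […] for 9 days. Vehicle control was 0.5% CMC-Na + 0.4% Tween80 at 10 mL/kg. Mortality and body weight were monitored during treatment.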

[20] = (§4) AUC (0 to infinity) in BALB/c mouse at 10 mg/kg, po after 24 hrs by LC/MS/MS method; assay type: ADME, organism-based, Plasma; parameters: dose 10 mg/kg, route oral, time infinity; details: BALB/c, plasma
[21] = (§5) Apparent clearance in BALB/c mouse at 10 mg/kg, po after 24 hrs by LC/MS/MS method; assay type: ADME, organism-based; parameters: dose 10 mg/kg, route oral; details: BALB/c, in vivo, read-out: CL(app)
[22] = Oral bioavailability in BALB/c mouse at 10 mg/kg after 24 hrs by LC/MS/MS method; assay type: ADME, organism-based; details: in vivo
NCI-H1975 [23] = assay: Antitumor activity against human NCI-H1975 cells xenografted in nude mouse assessed as reduction in tumor growth at 15 to 60 mg/kg/day, ig relative to untreated control; assay type: functional, organism-based
[24] = Cmax in BALB/c mouse at 10 mg/kg, po after 24 hrs by LC/MS/MS method; assay type: ADME, organism-based; parameters: dose 10 mg/kg, route oral; details: in vivo
NCI-H1975 [25] = assay: Antitumor activity against human NCI-H1975 cells xenografted in nude mouse assessed as reduction in tumor growth at 60 mg/kg/day, ig relative to untreated control; assay type: functional; details: route intragastric
SW-620 = assay: Growth inhibition of human SW620 cells at 5 uM; assay type: functional; details: read-out: GI
NCI-H1975 [26] = assay: Antitumor activity against human NCI-H1975 cells xenografted in nude mouse assessed as reduction in tumor growth at 15 mg/kg/day, ig relative to untreated control; assay type: functional; details: route intragastric
[27] = target: Epidermal growth factor receptor (Homo sapiens, UniProt P00533, T790M); assay type: protein assay
Mus musculus [28] = assay: as §1; assay type: ADME, organism-based, Plasma; parameters: time infinity, dose 5 mg/kg, route oral; details: in vivo, 24 h
Mus musculus [29] = assay: as §3; assay type: ADME, organism-based; parameters: dose 5 mg/kg, route oral; details: in vivo, 24 h
Mus musculus [30] = assay: as §4; assay type: ADME, organism-based, Plasma; parameters: dose 10 mg/kg, route oral, time infinity; details: in vivo, 24 h
Mus musculus [31] = assay: as §5; assay type: ADME, organism-based; parameters: dose 10 mg/kg, route oral; details: in vivo, 24 h
hERG (KCNH2) [32] = target: T1, hERG (KCNH2); assay: Inhibition of human ERG assessed as reduction in channel currents at 0.1 uM

T1 sequence (Q12809 whole entry): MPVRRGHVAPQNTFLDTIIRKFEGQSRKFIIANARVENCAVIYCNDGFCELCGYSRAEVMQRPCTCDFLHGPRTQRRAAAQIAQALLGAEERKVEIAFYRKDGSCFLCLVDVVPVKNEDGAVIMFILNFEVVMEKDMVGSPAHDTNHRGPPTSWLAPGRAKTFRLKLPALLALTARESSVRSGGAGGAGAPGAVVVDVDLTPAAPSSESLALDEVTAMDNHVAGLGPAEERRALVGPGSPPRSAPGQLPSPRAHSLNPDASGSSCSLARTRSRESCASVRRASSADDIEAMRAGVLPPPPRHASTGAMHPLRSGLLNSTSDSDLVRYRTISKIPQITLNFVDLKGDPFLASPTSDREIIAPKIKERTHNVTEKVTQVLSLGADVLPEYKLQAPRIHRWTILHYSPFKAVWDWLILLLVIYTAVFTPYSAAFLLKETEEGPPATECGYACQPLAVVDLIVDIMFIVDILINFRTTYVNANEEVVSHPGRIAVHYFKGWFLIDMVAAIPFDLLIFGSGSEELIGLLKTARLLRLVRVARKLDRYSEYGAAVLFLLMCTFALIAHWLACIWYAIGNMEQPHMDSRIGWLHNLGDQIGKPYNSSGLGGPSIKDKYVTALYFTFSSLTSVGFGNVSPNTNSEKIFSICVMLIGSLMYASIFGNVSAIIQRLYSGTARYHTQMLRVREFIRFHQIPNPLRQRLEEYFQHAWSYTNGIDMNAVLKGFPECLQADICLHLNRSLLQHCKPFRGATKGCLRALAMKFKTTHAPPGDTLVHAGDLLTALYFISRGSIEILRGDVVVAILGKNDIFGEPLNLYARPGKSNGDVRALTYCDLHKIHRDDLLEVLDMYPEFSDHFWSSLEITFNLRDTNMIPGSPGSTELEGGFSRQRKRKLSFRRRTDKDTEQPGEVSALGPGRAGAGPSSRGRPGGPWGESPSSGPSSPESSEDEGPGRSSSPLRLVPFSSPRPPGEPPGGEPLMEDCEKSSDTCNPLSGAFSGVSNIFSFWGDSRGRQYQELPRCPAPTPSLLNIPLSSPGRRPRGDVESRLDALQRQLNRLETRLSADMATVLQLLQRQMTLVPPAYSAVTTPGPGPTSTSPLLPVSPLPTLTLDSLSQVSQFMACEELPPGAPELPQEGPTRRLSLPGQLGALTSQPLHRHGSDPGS
Chain of Cytochrome P450 3A4 (P08684 whole entry): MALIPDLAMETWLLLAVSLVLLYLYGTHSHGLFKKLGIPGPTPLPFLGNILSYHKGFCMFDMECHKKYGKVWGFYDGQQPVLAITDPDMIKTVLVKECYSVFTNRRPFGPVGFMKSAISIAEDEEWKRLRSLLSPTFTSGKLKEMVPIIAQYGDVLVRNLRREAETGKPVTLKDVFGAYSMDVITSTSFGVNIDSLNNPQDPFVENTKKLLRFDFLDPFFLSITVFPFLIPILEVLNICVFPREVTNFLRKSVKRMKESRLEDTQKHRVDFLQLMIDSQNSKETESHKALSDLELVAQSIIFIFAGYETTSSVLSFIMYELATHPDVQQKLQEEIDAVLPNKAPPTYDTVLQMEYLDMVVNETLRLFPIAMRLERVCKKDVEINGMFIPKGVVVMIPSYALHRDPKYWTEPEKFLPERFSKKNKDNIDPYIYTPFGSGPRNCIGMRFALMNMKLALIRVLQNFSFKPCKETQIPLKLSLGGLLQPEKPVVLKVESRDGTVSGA
Chain of Cytochrome P450 2D6 (P10635 whole entry): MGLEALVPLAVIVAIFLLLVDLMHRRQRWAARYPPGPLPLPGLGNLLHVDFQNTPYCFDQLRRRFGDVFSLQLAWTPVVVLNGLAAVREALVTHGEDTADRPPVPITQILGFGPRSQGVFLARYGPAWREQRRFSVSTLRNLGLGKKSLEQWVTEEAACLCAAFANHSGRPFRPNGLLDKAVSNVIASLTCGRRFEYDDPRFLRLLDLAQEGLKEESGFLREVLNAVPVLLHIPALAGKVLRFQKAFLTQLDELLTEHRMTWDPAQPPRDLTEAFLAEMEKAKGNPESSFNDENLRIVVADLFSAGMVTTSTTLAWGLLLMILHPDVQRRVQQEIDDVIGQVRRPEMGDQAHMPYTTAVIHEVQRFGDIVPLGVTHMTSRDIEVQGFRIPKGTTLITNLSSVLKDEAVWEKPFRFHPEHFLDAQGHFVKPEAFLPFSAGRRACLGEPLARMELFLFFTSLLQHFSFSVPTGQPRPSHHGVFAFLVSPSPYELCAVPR
Chain of Cytochrome P450 2C9 (P11712 whole entry): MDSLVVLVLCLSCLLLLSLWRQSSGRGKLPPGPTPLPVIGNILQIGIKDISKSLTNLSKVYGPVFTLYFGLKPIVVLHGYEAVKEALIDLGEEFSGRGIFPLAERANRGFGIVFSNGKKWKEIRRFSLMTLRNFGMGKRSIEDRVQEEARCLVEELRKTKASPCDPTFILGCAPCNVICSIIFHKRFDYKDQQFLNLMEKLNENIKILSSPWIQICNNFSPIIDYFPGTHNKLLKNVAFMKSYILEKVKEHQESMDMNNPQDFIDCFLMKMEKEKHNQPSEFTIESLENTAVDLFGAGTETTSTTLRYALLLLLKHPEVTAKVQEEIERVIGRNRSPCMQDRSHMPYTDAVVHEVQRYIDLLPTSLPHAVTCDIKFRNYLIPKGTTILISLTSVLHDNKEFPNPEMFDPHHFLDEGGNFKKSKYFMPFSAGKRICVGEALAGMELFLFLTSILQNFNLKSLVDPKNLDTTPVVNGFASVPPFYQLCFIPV
Chain of Cytochrome P450 2C19 (P33261 whole entry): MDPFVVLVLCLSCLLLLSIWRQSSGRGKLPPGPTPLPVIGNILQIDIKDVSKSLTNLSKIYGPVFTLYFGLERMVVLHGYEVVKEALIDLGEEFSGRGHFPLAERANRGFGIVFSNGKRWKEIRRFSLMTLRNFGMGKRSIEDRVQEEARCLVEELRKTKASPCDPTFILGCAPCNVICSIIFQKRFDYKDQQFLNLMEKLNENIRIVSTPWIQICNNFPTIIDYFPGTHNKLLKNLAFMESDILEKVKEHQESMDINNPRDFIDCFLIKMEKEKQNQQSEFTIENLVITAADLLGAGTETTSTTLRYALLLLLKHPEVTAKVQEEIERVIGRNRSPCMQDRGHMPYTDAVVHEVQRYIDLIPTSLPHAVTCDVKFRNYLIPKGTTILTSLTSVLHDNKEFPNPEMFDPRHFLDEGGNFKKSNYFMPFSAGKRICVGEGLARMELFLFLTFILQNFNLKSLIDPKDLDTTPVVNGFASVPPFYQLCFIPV
Chain of Receptor tyrosine-protein kinase erbB-2 (P04626 whole entry): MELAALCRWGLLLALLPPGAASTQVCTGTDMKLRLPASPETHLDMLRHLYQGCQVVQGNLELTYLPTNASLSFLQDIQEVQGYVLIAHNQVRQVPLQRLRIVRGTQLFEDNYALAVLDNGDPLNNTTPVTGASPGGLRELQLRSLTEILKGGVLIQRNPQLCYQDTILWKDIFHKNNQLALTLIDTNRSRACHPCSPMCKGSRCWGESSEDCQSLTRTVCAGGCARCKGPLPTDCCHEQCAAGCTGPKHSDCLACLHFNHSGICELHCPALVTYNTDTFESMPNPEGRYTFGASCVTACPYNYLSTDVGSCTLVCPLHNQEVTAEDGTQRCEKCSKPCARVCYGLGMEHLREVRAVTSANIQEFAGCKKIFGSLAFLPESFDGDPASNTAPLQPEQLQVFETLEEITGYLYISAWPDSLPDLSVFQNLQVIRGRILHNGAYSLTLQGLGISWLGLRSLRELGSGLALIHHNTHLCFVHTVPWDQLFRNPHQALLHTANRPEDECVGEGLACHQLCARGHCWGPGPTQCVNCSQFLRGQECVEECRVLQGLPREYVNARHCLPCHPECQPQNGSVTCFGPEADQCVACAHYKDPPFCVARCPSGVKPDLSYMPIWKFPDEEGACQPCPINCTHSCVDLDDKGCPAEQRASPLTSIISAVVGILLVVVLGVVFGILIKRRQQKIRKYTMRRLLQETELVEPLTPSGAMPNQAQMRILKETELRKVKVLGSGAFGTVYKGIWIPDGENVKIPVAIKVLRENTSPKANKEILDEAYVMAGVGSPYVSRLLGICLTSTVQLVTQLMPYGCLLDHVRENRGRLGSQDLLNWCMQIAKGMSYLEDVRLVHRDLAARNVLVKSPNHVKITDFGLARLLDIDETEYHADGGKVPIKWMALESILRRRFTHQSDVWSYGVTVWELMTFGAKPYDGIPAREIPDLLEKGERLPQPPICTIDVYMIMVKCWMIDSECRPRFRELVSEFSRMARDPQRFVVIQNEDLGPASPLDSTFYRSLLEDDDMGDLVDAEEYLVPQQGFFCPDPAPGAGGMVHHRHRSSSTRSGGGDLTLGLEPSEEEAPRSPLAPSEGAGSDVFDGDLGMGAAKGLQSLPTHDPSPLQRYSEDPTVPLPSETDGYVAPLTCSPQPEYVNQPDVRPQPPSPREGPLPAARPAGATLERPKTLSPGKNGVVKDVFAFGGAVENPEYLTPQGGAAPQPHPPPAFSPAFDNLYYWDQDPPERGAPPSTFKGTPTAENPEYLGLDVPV

SMILES | microsomal CLint at 1 µM [2] | microsomal CLint at 1 µM [5] | microsomal CLint at 1 µM [8] | bioavailability [9] | microsomal CLint at 1 µM [11] | microsomal CLint at 1 µM [13] | Vz (Mus musculus [14]) | Cmax [15] | IC50 (A-431) | Kp at 6 h [3] | Kp at 6 h [4] | inhibition at 1 µM (hERG (KCNH2) [6]) | inhibition at 10 µM (hERG (KCNH2) [7]) | IC50 (Cytochrome P450 3A4) | IC50 (Cytochrome P450 2C9) | T/C (NCI-H1975 [10]) | IC50 (Cytochrome P450 2D6) | IC50 (Cytochrome P450 2C19) | IC50 (Cytochrome P450 1A2) | IC50 (NCI-H1975 [17]) | other results
CN(C)C/C=C(\F)C(=O)Nc1cc2c(Nc3ccc(F)c(Cl)c3)ncnc2cc1O[C@H]1CCOC1 | 14 µL/min/mg | 2 µL/min/mg | 12 µL/min/mg |  | 31 µL/min/mg | 39 µL/min/mg |  |  | 130 nM | 25 | 0.79 | 0% | 14.8% | > 10000 nM | > 10000 nM | 19.5% | > 10000 nM | > 10000 nM | > 10000 nM | 1240 nM | IC50 [16]: 149 nM; Vz (Mus musculus [18]): 9.69 L/kg; Activity (NCI-H1975 [19]): Non-toxic; AUC(0-inf) [20]: 10.4 µM·h; CL/F [21]: 30 mL/min/kg; bioavailability [22]: 84.7%; inhibition (NCI-H1975 [23]): Dose-dependent effect; Cmax [24]: 940 nM; T/C (NCI-H1975 [25]): 9.4%; inhibition of growth at 5 µM (SW-620): 11.5%; T/C (NCI-H1975 [26]): 42.5%; IC50 [27]: 5.52 nM
COc1cc(N)c(Cl)cc1C(=O)NC1CCN(CCCOc2ccc(F)cc2)CC1OC (stereo not given) [CISAPRIDE] |  |  |  |  |  |  |  |  |  |  |  | 92.4% |  |  |  |  |  |  |  |  | inhibition at 0.1 µM (hERG (KCNH2) [32]): 65.5%

The next lines start with results.

microsomal CLint at 1 µM [2] | microsomal CLint at 1 µM [5] | microsomal CLint at 1 µM [8] | bioavailability [9] | microsomal CLint at 1 µM [11] | microsomal CLint at 1 µM [13] | Vz (Mus musculus [14]) | Cmax [15] | SMILES | IC50 (A-431) | Kp at 6 h [3] | Kp at 6 h [4] | inhibition at 1 µM (hERG (KCNH2) [6]) | inhibition at 10 µM (hERG (KCNH2) [7]) | IC50 (Cytochrome P450 3A4) | IC50 (Cytochrome P450 2C9) | T/C (NCI-H1975 [10]) | IC50 (Cytochrome P450 2D6) | IC50 (Cytochrome P450 2C19) | IC50 (Cytochrome P450 1A2) | IC50 (NCI-H1975 [17]) | other results
11 µL/min/mg | 37 µL/min/mg | 31 µL/min/mg | 105% | 102 µL/min/mg | 34 µL/min/mg | 7.14 L/kg | 830 nM | COc1cc2ncnc(Nc3ccc(F)c(Cl)c3)c2cc1NC(=O)/C(F)=C/CN1CCCCC1 | 460 nM | 20 | 2.31 | 0.71% | 11.8% | > 10000 nM | > 10000 nM | 67.4% | > 10000 nM | > 10000 nM | > 10000 nM |  | AUC(0-inf) [1]: 5.1 µM·h; CL/F [12]: 40 mL/min/kg
 |  |  | 16.5% |  |  | 12.2 L/kg | 90 nM | COc1cc2ncnc(Nc3ccc(F)c(Cl)c3)c2cc1NC(=O)/C(F)=C\CN1CCCCC1 |  |  |  |  |  |  |  |  |  |  |  | 1010 nM | AUC (Mus musculus [28]): 14.7 µM·min; CL(app) (Mus musculus [29]): 120 mL/min/kg
12 µL/min/mg | 8 µL/min/mg | 6 µL/min/mg |  | 24 µL/min/mg | 9 µL/min/mg |  |  | CN(C)C/C=C/C(=O)Nc1cc2c(Nc3ccc(F)c(Cl)c3)ncnc2cc1O[C@H]1CCOC1 [AFATINIB] |  |  |  |  |  |  |  | 30.3% |  |  |  |  | Vz (Mus musculus [18]): 36.2 L/kg; AUC (Mus musculus [30]): 29.4 µM·min; CL(app) (Mus musculus [31]): 270 mL/min/kg; bioavailability [22]: 37.4%; Cmax [24]: 130 nM; inhibition of growth at 5 µM (SW-620): 78%
